Legend:
[1] = molecular target: T1, CYP3A (Homo sapiens, UniProt P08684+P20815+P24462+Q9HB55); assay: Time dependent inhibition of human CYP3A midazolam 1'-hydroxylase activity assessed as decrease in enzyme activity at 1 uM preincubated for 30 mins by IC25-shift assay; type: ADME; conditions: probe midazolam (1'-hydroxylation)
Procedure, shortened: (§1)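 IC25-shift assay. Pooled HLMs or recombinant CYP3A4/3A5/3A7 were preincubated 30 min at 37°C with CYP3cide, with or without NADPH (1.3 mM) (N=2). Mixture diluted 10-fold into probe substrate (~KM) at 37°C. Metabolites analysed by LC/MS/MS. Readout: % decrease in activity vs control.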

[2] = molecular target: T1, CYP3A; assay: Time dependent inhibition of human CYP3A testosterone 6beta-hydroxylase activity assessed as decrease in enzyme activity at 5 uM preincubated for 30 mins by IC25-shift assay; type: ADME; conditions: probe testosterone (6beta-hydroxylation); procedure, shortened: as §1
[3] = molecular target: T2, CYP3A4 (Homo sapiens, UniProt P08684); assay: Time dependent inhibition of testosterone 6beta-hydroxylase activity of human recombinant CYP3A4 in presence of human P450 oxidoreductase and b5 assessed as decrease in enzyme activity at 0.050 uM preincubated for 30 mins by IC25-shift assay; type: ADME; conditions: recombinant CYP3A4 with human P450 oxidoreductase and b5, probe testosterone (6beta-hydroxylation); procedure, shortened: as §1
T2 sequence (P08684 whole entry): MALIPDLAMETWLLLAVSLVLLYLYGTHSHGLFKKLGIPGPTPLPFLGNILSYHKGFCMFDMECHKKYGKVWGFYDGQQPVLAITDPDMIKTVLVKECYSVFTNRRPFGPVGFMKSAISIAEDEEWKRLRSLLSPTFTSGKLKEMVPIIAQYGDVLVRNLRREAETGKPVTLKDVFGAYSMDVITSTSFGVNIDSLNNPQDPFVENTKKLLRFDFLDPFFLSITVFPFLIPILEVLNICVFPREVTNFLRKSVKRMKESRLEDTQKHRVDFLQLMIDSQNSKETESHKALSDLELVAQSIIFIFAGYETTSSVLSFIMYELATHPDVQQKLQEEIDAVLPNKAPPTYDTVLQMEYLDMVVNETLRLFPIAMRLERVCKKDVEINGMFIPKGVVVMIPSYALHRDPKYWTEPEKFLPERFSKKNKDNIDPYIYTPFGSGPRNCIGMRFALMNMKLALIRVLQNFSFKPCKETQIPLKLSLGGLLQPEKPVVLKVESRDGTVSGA

[4] = molecular target: CYP3A5 (Homo sapiens, UniProt P20815); assay: Time dependent inhibition of testosterone 6beta-hydroxylase activity of human recombinant CYP3A5 in presence of human P450 oxidoreductase and b5 assessed as decrease in enzyme activity at 2 uM preincubated for 30 mins by IC25-shift assay; type: ADME; conditions: recombinant CYP3A5 with human P450 oxidoreductase and b5, probe testosterone (6beta-hydroxylation); procedure, shortened: as §1
CYP3A5, sequence (P20815 whole entry): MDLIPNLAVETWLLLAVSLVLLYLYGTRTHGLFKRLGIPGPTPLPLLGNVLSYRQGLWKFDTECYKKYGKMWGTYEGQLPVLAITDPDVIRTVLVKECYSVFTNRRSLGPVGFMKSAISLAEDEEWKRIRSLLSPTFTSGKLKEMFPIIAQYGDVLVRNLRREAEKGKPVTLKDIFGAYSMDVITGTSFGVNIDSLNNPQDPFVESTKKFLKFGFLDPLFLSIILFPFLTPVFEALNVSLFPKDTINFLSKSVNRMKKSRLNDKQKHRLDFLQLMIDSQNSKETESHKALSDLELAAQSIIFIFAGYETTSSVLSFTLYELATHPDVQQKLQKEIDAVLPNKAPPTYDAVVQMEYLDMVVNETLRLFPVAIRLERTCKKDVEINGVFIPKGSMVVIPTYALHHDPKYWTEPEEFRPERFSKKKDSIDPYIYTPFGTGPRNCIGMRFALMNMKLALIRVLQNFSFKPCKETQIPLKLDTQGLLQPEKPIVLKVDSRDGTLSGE

[5] = molecular target: CYP3A7 (Homo sapiens, UniProt P24462); assay: Time dependent inhibition of midazolam 1'-hydroxylase activity of human recombinant CYP3A7 harboring human P450 oxidoreductase and b5 assessed as decrease in enzyme activity at 100 uM preincubated for 30 mins by IC25-shift assay; type: ADME; conditions: recombinant CYP3A7 with human P450 oxidoreductase and b5, probe midazolam (1'-hydroxylation); procedure, shortened: as §1
CYP3A7, sequence (P24462 whole entry): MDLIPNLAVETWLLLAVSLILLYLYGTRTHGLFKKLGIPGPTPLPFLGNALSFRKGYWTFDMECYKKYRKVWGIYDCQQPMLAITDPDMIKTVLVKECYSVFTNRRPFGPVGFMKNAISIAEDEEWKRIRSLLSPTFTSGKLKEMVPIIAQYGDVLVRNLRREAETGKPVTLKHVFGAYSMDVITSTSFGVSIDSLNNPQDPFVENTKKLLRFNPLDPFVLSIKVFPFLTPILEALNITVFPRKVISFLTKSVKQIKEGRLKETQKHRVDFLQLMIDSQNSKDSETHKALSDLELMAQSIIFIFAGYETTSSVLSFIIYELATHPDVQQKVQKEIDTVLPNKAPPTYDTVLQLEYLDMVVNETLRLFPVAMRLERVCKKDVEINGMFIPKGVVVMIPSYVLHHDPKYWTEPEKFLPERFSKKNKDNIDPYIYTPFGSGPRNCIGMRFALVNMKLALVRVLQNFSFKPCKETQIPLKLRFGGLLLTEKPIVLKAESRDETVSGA

[6] = molecular target: Cytochrome P450 2B6 (Homo sapiens, UniProt P20813); assay: Reversible inhibition of human CYP2B6 bupropion hydroxylase activity; type: ADME
Cytochrome P450 2B6, sequence (P20813 whole entry, canonical isoform): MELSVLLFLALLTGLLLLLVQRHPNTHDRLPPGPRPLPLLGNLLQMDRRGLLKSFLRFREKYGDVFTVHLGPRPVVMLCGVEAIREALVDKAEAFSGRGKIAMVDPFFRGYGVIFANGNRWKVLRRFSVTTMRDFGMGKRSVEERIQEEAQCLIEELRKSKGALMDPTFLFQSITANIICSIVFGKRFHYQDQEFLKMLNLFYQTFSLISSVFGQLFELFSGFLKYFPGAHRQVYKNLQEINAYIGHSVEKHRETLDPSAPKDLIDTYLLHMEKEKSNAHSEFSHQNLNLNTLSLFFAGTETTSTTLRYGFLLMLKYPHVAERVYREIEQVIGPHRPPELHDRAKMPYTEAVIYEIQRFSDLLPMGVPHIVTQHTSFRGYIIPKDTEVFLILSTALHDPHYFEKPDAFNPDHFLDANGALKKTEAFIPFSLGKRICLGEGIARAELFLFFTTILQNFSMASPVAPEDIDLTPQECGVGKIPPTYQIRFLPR
Procedure, shortened: (§2)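 Reversible IC50 with pooled HLM or recombinant CYP3A7 (with POR and b5), protein 0.010–0.10 mg/ml depending on isoform. Probe substrate at its experimentally derived KM. Metabolite formation measured by LC/MS/MS. IC50 determinations run in duplicate.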

[7] = molecular target: Cytochrome P450 2C8 (Homo sapiens, UniProt P10632); assay: Reversible inhibition of human CYP2C8 paclitaxel 6alpha-hydroxylase activity; type: ADME; procedure, shortened: as §2
Cytochrome P450 2C8, sequence (P10632 whole entry): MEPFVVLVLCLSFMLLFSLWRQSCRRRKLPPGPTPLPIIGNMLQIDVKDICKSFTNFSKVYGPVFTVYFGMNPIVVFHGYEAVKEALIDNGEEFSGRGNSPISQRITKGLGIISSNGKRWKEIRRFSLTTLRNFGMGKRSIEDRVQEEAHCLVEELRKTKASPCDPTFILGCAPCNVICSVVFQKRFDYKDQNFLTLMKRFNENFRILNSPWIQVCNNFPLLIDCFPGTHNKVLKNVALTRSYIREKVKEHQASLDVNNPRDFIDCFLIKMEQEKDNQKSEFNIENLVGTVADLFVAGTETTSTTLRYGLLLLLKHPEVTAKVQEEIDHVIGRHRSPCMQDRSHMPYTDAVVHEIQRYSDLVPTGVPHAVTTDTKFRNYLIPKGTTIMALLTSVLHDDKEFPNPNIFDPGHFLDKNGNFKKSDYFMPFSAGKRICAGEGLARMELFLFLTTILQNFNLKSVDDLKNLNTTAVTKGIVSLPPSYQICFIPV

[8] = molecular target: T1, CYP3A; assay: Reversible inhibition of human CYP3A testosterone 6beta-hydroxylase activity; type: ADME; conditions: probe testosterone (6beta-hydroxylation); procedure, shortened: as §2
[9] = molecular target: T3, Cytochrome P450 3A4 (Homo sapiens, UniProt P08684); assay: Reversible inhibition of testosterone 6beta-hydroxylase activity of human recombinant CYP3A4 in presence of human P450 oxidoreductase and b5; type: ADME
T3 sequence (P08684 whole entry): as the sequence (P08684 whole entry) above
Procedure, shortened: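 IC50 was measured with baculovirus-expressed CYP3A4 plus POR and cytochrome b5 (P450:reductase:b5 1:5:7), with substrate at its experimentally derived KM, in duplicate. Enzyme was 0.010 mg/ml for midazolam 1'-hydroxylation and 0.020 mg/ml for testosterone 6β-hydroxylation.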

[10] = molecular target: T4, Cytochrome P450 3A5 (Homo sapiens, UniProt P20815); assay: Reversible inhibition of testosterone 6beta-hydroxylase activity of human recombinant CYP3A5 in presence of human P450 oxidoreductase and b5; type: ADME
Procedure, shortened: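 Recombinant CYP3A5 expressed in baculovirus, with P450 oxidoreductase and cytochrome b5 (P450:POR:b5 1:13:7). Enzyme at 0.010 mg/ml for midazolam 1'-hydroxylase and 0.020 mg/ml for testosterone 6β-hydroxylase. Each substrate at its experimentally derived KM. IC50 determined in duplicate.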
Target sequence in this assay (P20815 whole entry): as the sequence (P20815 whole entry) above

[11] = molecular target: CYP1A2 (Homo sapiens, UniProt P05177); assay: Time dependent inhibition of human CYP1A2 phenacetin O-deethylase activity assessed as decrease in enzyme activity at 100 uM preincubated for 30 mins by IC25-shift assay; type: ADME; conditions: probe phenacetin (O-deethylation); procedure, shortened: as §1
CYP1A2, sequence (P05177 whole entry): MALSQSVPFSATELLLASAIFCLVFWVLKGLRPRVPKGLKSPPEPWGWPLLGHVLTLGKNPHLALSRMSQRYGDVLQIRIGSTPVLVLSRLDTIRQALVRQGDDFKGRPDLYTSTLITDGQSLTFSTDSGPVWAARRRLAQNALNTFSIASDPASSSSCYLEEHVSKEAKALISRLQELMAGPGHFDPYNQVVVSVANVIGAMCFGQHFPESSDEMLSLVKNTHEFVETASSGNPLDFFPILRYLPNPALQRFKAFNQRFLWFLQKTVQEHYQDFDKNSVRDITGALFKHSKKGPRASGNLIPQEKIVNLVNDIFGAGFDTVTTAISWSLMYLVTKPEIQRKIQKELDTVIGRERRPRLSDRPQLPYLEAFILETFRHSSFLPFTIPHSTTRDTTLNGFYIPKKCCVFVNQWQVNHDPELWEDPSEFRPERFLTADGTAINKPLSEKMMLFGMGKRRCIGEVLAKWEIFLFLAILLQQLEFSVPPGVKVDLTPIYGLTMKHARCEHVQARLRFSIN

[12] = molecular target: T4, Cytochrome P450 3A5; assay: Inhibition of midazolam 1'-hydroxylase activity of human recombinant CYP3A5 harboring human P450 oxidoreductase and b5 assessed as decrease in enzyme activity preincubated for 30 mins by LC-MS/MS analysis; type: ADME
Procedure, shortened: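 rCYP3A5 with POR and b5 (0.010 mg/ml for midazolam, 0.020 mg/ml for testosterone) preincubated 30 min at 37°C with 2 µM inhibitor, ±NADPH (1.3 mM), N=2. Mixture then diluted 10-fold into probe substrate at ~KM at 37°C. Activity expressed as percent of control remaining, reported as decrease in activity.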
Target sequence in this assay (P20815 whole entry): as the sequence (P20815 whole entry) above

[13] = molecular target: T2, CYP3A4; assay: Irreversible inhibition of human recombinant CYP3A4 harboring human P450 oxidoreductase and b5 assessed as residual midazolam 1'-hydroxylase activity in presence of NADPH relative to control; type: ADME; conditions: recombinant CYP3A4 with human P450 oxidoreductase and b5, probe midazolam (1'-hydroxylation)
[14] = molecular target: T3, Cytochrome P450 3A4; assay: (§3) Drug metabolism assessed as human recombinant CYP3A4 in presence of human P450 oxidoreductase and b5-mediated 1-((3S)-1-(1-methyl-3-(1-methyl-5-p-tolyl-1H-pyrazol-4-yl)-1H-pyrazolo[3,4-d]pyrimidin-4-yl)pyrrolidin-3-yl)-2,3,4,5-tetrahydropyridinium formation at 10 uM by HPLC-MS analysis in presence of NADPH; type: ADME; conditions: recombinant enzyme
Procedure, shortened: (§4)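 Recombinant CYP3A4 or CYP3A5 (50 pmol/ml final) added, without preincubation, to 10 µM CYP3cide with NADPH (final 1 mM) in 100 mM phosphate pH 7.4. Trapping incubations also held 200 µM KCN or 5 mM GSH (final). Incubated 1 h at 37°C, quenched with acetonitrile, dried, reconstituted. Metabolites analysed by LC/Orbitrap ESI-MS.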

[15] = molecular target: T4, Cytochrome P450 3A5; assay: as §3, with “human recombinant CYP3A5 in presence” for “human recombinant CYP3A4 in presence”, “presence of KCN and NADPH” for “presence of NADPH”; type: ADME; conditions: recombinant enzyme; procedure, shortened: as §4
Target sequence in this assay (P20815 whole entry): as above

[16] = Inhibition of CYP3A5*3/*3 in 5 mg/ml of human liver microsomes assessed as midazolam 1'-hydroxylase activity at <2.5 uM after 10 mins; type: ADME
[17] = test system: CYP3A5*3/*3; assay: Time dependent inhibition of CYP3A5*3/*3 in human liver microsomes assessed as midazolam 1'-hydroxylase activity at 0.56 uM after 10 mins by dilution method; type: ADME; conditions: human liver microsomes (CYP3A5*3/*3 genotype), probe midazolam (1'-hydroxylation)
Procedure, shortened: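 Genotyped individual HLMs (0.1 mg/ml) preincubated at 37°C with CYP3cide (0–1.3 μM; 10 min in the two-donor study, 5 min in the 30-donor study), with or without 1.3 mM NADPH (N=3). Mixture diluted 20-fold into 23 μM midazolam for 6 min. 1'-OH-midazolam measured. Readout: % of vehicle/no-NADPH control activity.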

[18] = molecular target: T4, Cytochrome P450 3A5; assay: Drug metabolism assessed as human recombinant CYP3A5 in presence of human P450 oxidoreductase and b5-mediated 1-((3S)-1-(1-methyl-3-(1-methyl-5-p-tolyl-1H-pyrazol-4-yl)-1H-pyrazolo[3,4-d]pyrimidin-4-yl)pyrrolidin-3-yl)-2,3,4,5-tetrahydropyridinium formation at 10 uM by HPLC-MS analysis in presence of KCN and NADPH; conditions: recombinant enzyme
Target sequence in this assay (P20815 whole entry, looked up): as the sequence (P20815 whole entry) above

## Cc1ccc(-c2c(-c3nn(C)c4ncnc(N5CC[C@H](N6CCCCC6)C5)c34)cnn2C)cc1
[1]
  inhibition at 30 min, 1 µM: 47%
[2]
  inhibition at 30 min, 5 µM: 53%
[3]
  inhibition at 30 min, 0.05 µM: 74%
[4]
  inhibition at 30 min, 2 µM: 71%
[5]
  inhibition at 30 min, 100 µM: 15%
[6]
  IC50: 88 µM
[7]
  IC50: 78 µM
[8]
  IC50: 1.4 µM
[9]
  IC50: 0.69 µM
[10]
  IC50: 71 µM
[11]
  inhibition at 30 min, 100 µM: 17%
[12]
  Ki: 2 µM
[13]
  activity: 16%
[14]
  Drug metabolism: metabolite_detected
[15]
  Drug metabolism: metabolite_detected
[16]
  inhibition (INH): Not Active
[17]
  inhibition at 10 min, 0.56 µM: 0.4%
[18]
  Drug metabolism: metabolite_detected
